The source of these data is ChEMBL document CHEMBL1275344, “Synthesis and antimalarial assessment of a new series of orally active amino-functionalized spiro 1,2,4-trioxanes” (J Med Chem, 2010).

Data set [1] relates to Plasmodium yoelii nigeriensis. Put plainly: Antimalarial activity against multidrug-resistant Plasmodium yoelii nigeriensis infected in Swiss mice (Mus musculus) assessed as suppression of parasitaemia at 48 mg/kg, peroral for 4 days relative to control. It is filed as functional. The note with it: route oral. Summed up: (§1)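 Swiss mice of either sex (20 ± 2 g) infected intraperitoneally with 1 × 10⁶ MDR P. yoelii nigeriensis parasites on day 0. Five mice per dose group, given oral doses in groundnut oil, twice daily on days 0–3. Parasitaemia read from day-4 thin blood smears. Suppression = [(C − T)/C] × 100, with C and T the control and treated parasitaemia. 100% means no parasites seen in 50 oil-immersion fields.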

Data set [2] is described as follows: Lipophilicity, log P of the compound. The note with it: octanol/water. It is filed as physicochemical.
In data set [3] the test system is Plasmodium yoelii nigeriensis. Put plainly: Antimalarial activity against multidrug-resistant Plasmodium yoelii nigeriensis infected in Swiss mice (Mus musculus) assessed as suppression of parasitaemia at 96 mg/kg, perorally for 4 days relative to control. It is filed as functional. The note with it: route oral. In short, it runs like this:
as §1

Data set [4] has as its system Plasmodium yoelii nigeriensis. Put plainly: Antimalarial activity against multidrug-resistant Plasmodium yoelii nigeriensis infected in Swiss mice (Mus musculus) assessed as curated mice (Mus musculus) at 96 mg/kg, peroral for 4 days. In kind it is functional, organism-based. Also on record: dose 96 mg/kg. Summed up: (§2)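 Swiss mice of either sex (20 ± 2 g) inoculated intraperitoneally with 1 × 10⁶ MDR P. yoelii nigeriensis parasites on day 0. Five mice per dose group, dosed orally in groundnut oil (0.1 mL), in two divided doses daily from day 0 to 3. Thin blood smears read on day 4, then twice weekly to day 28. Mice without patent infection by day 28 counted as cured. β-Arteether was the positive control.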

Data set [5] relates to Plasmodium yoelii nigeriensis. Briefly: Antimalarial activity against multidrug-resistant Plasmodium yoelii nigeriensis infected in Swiss mice (Mus musculus) assessed as curated mice (Mus musculus) at 48 mg/kg, peroral for 4 days. In kind it is functional, organism-based. Also on record: dose 48 mg/kg. Summed up:
as §2

Data set [6] has as its system Plasmodium yoelii nigeriensis. Briefly: Antimalarial activity against multidrug-resistant Plasmodium yoelii nigeriensis infected in Swiss mice (Mus musculus) assessed as suppression of parasitaemia at 24 mg/kg, peroral for 4 days relative to control. It is filed as functional. The following applies: route oral. Summed up: as §1

SMILES strings stand for the structures. Calls of active or inactive are those of the source. The rule behind the calls is not given here.

With `C=C(c1ccc2ccccc2c1)C1CCC2(CC1)COC(Nc1cc(Cl)cc(Cl)c1)OO2` (stereo not drawn), the Activity in data set [1] and in data set [3] was 100% each time. Also, the logP (usually a log measure of how a compound divides between an organic and an aqueous phase) in data set [2] was 6.71. Besides, the result in data set [4] was Active.
Turning to `C=C(c1ccc2ccccc2c1)C1CCC2(CC1)COC(Nc1ccccc1-c1ccccc1)OO2` (stereo not drawn), the Activity in data set [1] and in data set [3] was 100% each time. In data set [2], this compound displayed a logP of 7.26. The outcome in data set [4] was Active.
Turning to `C=C(c1ccc2c(c1)Cc1ccccc1-2)C1CCC2(CC1)COC(Nc1ccc(OC)cc1)OO2` (stereo not drawn), the Activity in data set [1] and in data set [3] was 100% in each case. Also, in data set [2], the logP was determined as 6.2. Moreover, the outcome in data set [5] was inactive. Also, the outcome in data set [4] was Active.
`C=C(c1ccc2ccc3ccccc3c2c1)C1CCC2(CC1)COC(Nc1ccccc1)OO2` (stereo not drawn): the Activity in data set [1], in data set [3] and in data set [6] was 100% throughout. Moreover, the logP in data set [2] was 6.59. For the same compound, in data set [4], the outcome was Active.
Take `C=C(c1cccc2ccccc12)C1CCC2(CC1)COC(Nc1ccc(C)cc1)OO2` (stereo not drawn): the Activity in data set [1] and in data set [3] was 100% in each case. Besides, the logP in data set [2] was 6.08.
On to `C=C(c1ccc2ccccc2c1)C1CCC2(CC1)COC(Nc1ccc(C)cc1)OO2` (stereo not drawn), for which the Activity in data set [1] and in data set [3] was 100% in each case. The logP in data set [2] came to 6.08. Besides, in data set [4], the outcome was Active.
With `C=C(c1cccc2ccccc12)C1CCC2(CC1)COC(Nc1ccc(F)cc1)OO2` (stereo not drawn), the Activity in data set [1] and in data set [3] was 100% throughout. In data set [2], the log partition coefficient (logP) was 5.75. Moreover, the outcome in data set [4] was Active.
On to `C=C(c1cccc2ccccc12)C1CCC2(CC1)COC(Nc1ccc(OC)cc1)OO2` (stereo not drawn), for which the Activity in data set [1] and in data set [3] was 100% throughout. Moreover, the logP in data set [2] was determined as 5.46. Further, the result in data set [4] was Active.
As to `C=C(c1cccc2ccccc12)C1CCC2(CC1)COC(Nc1ccc(Cl)cc1)OO2` (stereo not drawn), the Activity in data set [1] and in data set [3] was 100% throughout. Besides, in data set [2], the logP is 6.15.
Regarding `C=C(c1cccc2ccccc12)C1CCC2(CC1)COC(Nc1cc(Cl)cc(Cl)c1)OO2` (stereo not drawn), the Activity in data set [1] and in data set [3] was 100% each time. The compound further gave a logP in data set [2] of 6.71. The outcome in data set [4] was Active.
Regarding `C=C(c1cccc2ccccc12)C1CCC2(CC1)COC(Nc1ccccc1)OO2` (stereo not drawn), the Activity in data set [1] and in data set [3] was 100% in each case. For the same compound, the logP in data set [2] came out at 5.59. Besides, the result in data set [4] was Active.
As for `C=C(c1ccc2ccccc2c1)C1CCC2(CC1)COC(Nc1ccc(F)cc1)OO2` (stereo not drawn), the Activity in data set [1], in data set [3] and in data set [6] was 100% in each case. Also, the logP in data set [2] worked out at 5.75. Also, the result in data set [4] was Active.
On to `C=C(c1ccc2ccc3ccccc3c2c1)C1CCC2(CC1)COC(Nc1ccccc1-c1ccccc1)OO2` (stereo not drawn), for which the Activity in data set [1] is 74.36%; in data set [3], 100%. In data set [2], the logP turned out to be 8.26. Besides, in data set [5], the outcome was inactive. Besides, the result in data set [4] was Active.
On to `C=C(c1ccc2ccccc2c1)C1CCC2(CC1)COC(Nc1cccc(C(F)(F)F)c1)OO2` (stereo not drawn), for which the Activity in data set [1] and in data set [3] was 100% each time. Further, the logP in data set [2] is 6.51. Also, the result in data set [4] was Active.
With `C=C(c1ccc2c(c1)Cc1ccccc1-2)C1CCC2(CC1)COC(Nc1ccc(C(F)(F)F)cc1)OO2` (stereo not drawn), the Activity in data set [1] and in data set [3] was 100% each time. The compound further registered a log partition coefficient (logP) in data set [2] of 7.25. Also, the outcome in data set [4] was Active.
Consider `C=C(c1ccc2ccc3ccccc3c2c1)C1CCC2(CC1)COC(Nc1ccc(C)cc1)OO2` (stereo not drawn), for which the Activity in data set [1], in data set [3] and in data set [6] was 100% in each case. In data set [2], this compound displayed a logP of 7.07. Moreover, the result in data set [5] and in data set [4] was Active.
As for `C=C(c1ccc2c(c1)Cc1ccccc1-2)C1CCC2(CC1)COC(Nc1cccc(C(F)(F)F)c1)OO2` (stereo not drawn), the Activity in data set [1] and in data set [3] was 100% throughout. Moreover, the log partition coefficient (logP) in data set [2] stood at 7.25. The result in data set [5] was inactive. Besides, in data set [4], the result was Active.
On to `C=C(c1cccc2ccccc12)C1CCC2(CC1)COC(Nc1ccc(C(F)(F)F)cc1)OO2` (stereo not drawn), for which the Activity in data set [1] and in data set [3] was 100% throughout. In addition, the lipophilicity (logP) in data set [2] amounted to 6.51. Besides, the result in data set [4] was Active.
`CCO[C@H]1O[C@@H]2O[C@@]3(C)CC[C@H]4[C@H](C)CC[C@@H]([C@H]1C)[C@@]24OO3` [ARTEMOTIL]: the Activity in data set [1] and in data set [6] was 100% each time. In addition, the outcome in data set [5] was Active.
As to `C=C(c1ccc2ccccc2c1)C1CCC2(CC1)COC(Nc1ccc(OC)cc1)OO2` (stereo not drawn), the Activity in data set [1] and in data set [3] was 100% each time. Besides, the logP in data set [2] was 5.46. The outcome in data set [4] was Active.
With `C=C(c1cccc2ccccc12)C1CCC2(CC1)COC(Nc1cccc(C(F)(F)F)c1)OO2` (stereo not drawn), the Activity in data set [1] and in data set [3] was 100% throughout. Further, the logP in data set [2] amounted to 6.51. In addition, the result in data set [4] was Active.
Consider `C=C(c1ccc2ccc3ccccc3c2c1)C1CCC2(CC1)COC(Nc1ccc(C(F)(F)F)cc1)OO2` (stereo not drawn), for which the Activity is listed as 82.22% in data set [1] and 100% in data set [3]. Further, in data set [2], the logP came to 7.51. For the same compound, in data set [5], the outcome was inactive. For the same compound, the outcome in data set [4] was Active.
For `C=C(c1cccc2ccccc12)C1CCC2(CC1)COC(Nc1ccccc1-c1ccccc1)OO2` (stereo not drawn), the Activity in data set [1] and in data set [3] was 100% in each case. The same compound had a logP in data set [2] of 7.26. For the same compound, in data set [4], the outcome was Active.
For the compound `C=C(c1ccc2ccc3ccccc3c2c1)C1CCC2(CC1)COC(Nc1ccc(F)cc1)OO2` (stereo not drawn), the Activity in data set [1] and in data set [3] was 100% each time. In data set [2], this compound returned a logP of 6.74. The outcome in data set [4] was Active.
Turning to `C=C(c1ccc2c(c1)Cc1ccccc1-2)C1CCC2(CC1)COC(Nc1ccc(F)cc1)OO2` (stereo not drawn), the Activity in data set [1] and in data set [3] was 100% throughout. Besides, the logP in data set [2] was found to be 6.48. Further, the result in data set [4] was Active.
As to `C=C(c1ccc2c(c1)Cc1ccccc1-2)C1CCC2(CC1)COC(Nc1ccc(Cl)cc1)OO2` (stereo not drawn), the logP in data set [2] was 6.88. The Activity in data set [3] was found to be 100%. The outcome in data set [4] was Active.
Regarding `C=C(c1ccc2c(c1)Cc1ccccc1-2)C1CCC2(CC1)COC(Nc1ccc(C)cc1)OO2` (stereo not drawn), the Activity in data set [1] and in data set [3] was 100% throughout. Further, in data set [2], the logP is 6.81. Besides, the result in data set [4] was Active.
With `C=C(c1ccc2ccc3ccccc3c2c1)C1CCC2(CC1)COC(Nc1cc(Cl)cc(Cl)c1)OO2` (stereo not drawn), the Activity in data set [1] amounted to 62.5%; in data set [3] it was 100%. The same compound came in with a logP in data set [2] of 7.7. The outcome in data set [4] was Active.
On the same counts, the results for `C=C(c1ccc2c(c1)Cc1ccccc1-2)C1CCC2(CC1)COC(Nc1ccccc1)OO2` (stereo not drawn) are 100%, 100%, 6.33 and “Active”.
On the same counts, the results for `C=C(c1ccc2ccc3ccccc3c2c1)C1CCC2(CC1)COC(Nc1ccc(OC)cc1)OO2` (stereo not drawn) are 100%, 100%, 6.46 and “Active”.
In the case of `C=C(c1ccc2ccc3ccccc3c2c1)C1CCC2(CC1)COC(Nc1cccc(C(F)(F)F)c1)OO2` (stereo not drawn), the Activity in data set [1] and in data set [3] was 100% each time. In data set [2], this compound returned a logP of 7.51. Besides, in data set [5], the result was inactive. For the same compound, the outcome in data set [4] was Active.
`C=C(c1ccc2c(c1)Cc1ccccc1-2)C1CCC2(CC1)COC(Nc1cc(Cl)cc(Cl)c1)OO2` (stereo not drawn): the logP in data set [2] was found to be 7.44. For the same compound, the Activity in data set [3] is listed as 100%. The result in data set [4] was inactive.
On the same counts, the results for `C=C(c1ccc2c(c1)Cc1ccccc1-2)C1CCC2(CC1)COC(Nc1ccccc1-c1ccccc1)OO2` (stereo not drawn) are 8, 100% and “inactive”.
`C=C(c1ccc2ccc3ccccc3c2c1)C1CCC2(CC1)COC(Nc1ccc(Cl)cc1)OO2` (stereo not drawn): the Activity was 76.9% in data set [1] and 100% in data set [3]. Moreover, the logP in data set [2] is 7.14. Further, the result in data set [4] was Active.
With `C=C(c1ccc2ccccc2c1)C1CCC2(CC1)COC(Nc1ccccc1)OO2` (stereo not drawn), the Activity in data set [1] and in data set [3] was 100% in each case. In data set [2], this compound displayed a logP of 5.59. Besides, the outcome in data set [4] was Active.
